# Source: PubChem BioAssay (The Scripps Research Institute Molecular Screening Center)
# In the library only some 1.8% were active in any assay of this set; here they are far more common.
# CHRM5 antagonist: human M5 muscarinic receptor antagonists, primary screen, CHO cells, Fluo-8 calcium fluorescence; Muscarinic acetylcholine receptor M5 (Homo sapiens), P08912; CHO-hM5 cells, ACh EC80; inhibition, % at 3 µM; 360,000 tested, 0.59% active; AID 624040, 2012;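 active = inhibition above a per-plate cutoff, the mean of that plate's test compounds plus 3 SD, cut at about 27% in these data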;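 note: 0% = acetylcholine EC80 with DMSO and 100% = DMSO without agonist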
# Target sequence (P08912 whole entry, looked up): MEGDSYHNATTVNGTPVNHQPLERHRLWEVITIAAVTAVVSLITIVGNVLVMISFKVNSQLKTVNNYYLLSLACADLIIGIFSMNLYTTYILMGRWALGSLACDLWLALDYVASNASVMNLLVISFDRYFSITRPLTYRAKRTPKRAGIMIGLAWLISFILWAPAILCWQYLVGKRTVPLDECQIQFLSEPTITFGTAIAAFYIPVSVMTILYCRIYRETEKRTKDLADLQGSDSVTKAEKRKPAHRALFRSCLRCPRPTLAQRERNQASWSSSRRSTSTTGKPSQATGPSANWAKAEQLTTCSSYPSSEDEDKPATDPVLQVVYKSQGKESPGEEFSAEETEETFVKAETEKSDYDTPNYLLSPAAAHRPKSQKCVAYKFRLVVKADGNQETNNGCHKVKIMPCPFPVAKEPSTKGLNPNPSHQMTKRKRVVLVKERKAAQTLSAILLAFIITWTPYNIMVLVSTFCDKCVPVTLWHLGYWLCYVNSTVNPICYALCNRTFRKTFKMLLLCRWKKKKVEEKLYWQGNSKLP
# M4 ag: human M4 muscarinic receptor agonists, primary screen, CHO-K1 cells, Fluo-8 calcium fluorescence; Muscarinic acetylcholine receptor M4 (Homo sapiens), P08173; CHO-K1 hM4/Gqi5; vehicle 0%, full acetylcholine response 100%; activation, % at 3 µM; 360,000 tested, 0.14% active; AID 624127, 2012;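 active = activation above the run mean over all test wells plus 3 SD, cut at about 32% in these data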;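 note: peak over basal fluorescence ratio per well then scaled between controls; 0% = DMSO wells and 100% = acetylcholine at EC100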
# M4 PAM: human M4 muscarinic receptor positive allosteric modulators, primary screen, CHO-K1 cells, Fluo-8 calcium fluorescence; Muscarinic acetylcholine receptor M4 (Homo sapiens), P08173; CHO-K1 hM4/Gqi5, ACh EC20; 0% = ACh EC20, 100% = maximal ACh; activation, % at 3 µM; 360,000 tested, 0.4% active;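 active = activation above its plate's cutoff, the mean activation of sample wells plus 3 SD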
# M5 PAM: human M5 muscarinic receptor positive allosteric modulators, primary screen, CHO-K1 cells, Fluo-8 calcium fluorescence. Muscarinic acetylcholine receptor M5 (Homo sapiens), P08912. CHO-K1 hM5, ACh EC20 PAM; 0% = ACh EC20, 100% = ACh EC100. activation, % at 3 µM. 360,000 tested, 0.3% active;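 active = activation above the run cutoff, the mean activation of all test compounds plus 3 SD, cut at about 18% in these data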
#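 System: CHO-K1 hM5 cells. Reagent: acetylcholine, EC20 level. Compound dosing: single dose, 3 µM nominal final test concentration. Timing: Post-acetylcholine fluorescence recording 140 s. Detection: Fluo-8 calcium fluorescence. Read-out: % activation, ACh-normalized. Benchmarks: ACh EC20 and EC100 wells. Repeats: singlicate, one well per test compound.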
# CHRM5 agonist: human M5 muscarinic receptor agonists, primary screen, CHO-K1 cells, Fluo-8 calcium fluorescence; activation, % at 3 µM; Muscarinic acetylcholine receptor M5 (Homo sapiens), P08912; CHO-K1 hM5 cells; 0% DMSO wells, 100% maximal acetylcholine response; 360,000 tested, 0.19% active;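 active = activation above the run's mean over test compounds plus 3 SD, cut at about 23% in these data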;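 note: signal is peak over basal fluorescence ratio across the kinetic read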
# M4 antag: human M4 muscarinic receptor antagonists, primary screen, CHO cells, Fluo-8 calcium fluorescence | Muscarinic acetylcholine receptor M4 (Homo sapiens), P08173 | CHO-hM4 cells, ACh EC80 | inhibition, % at 3 µM | 360,000 tested, 0.73% active | AID 624125, 2012;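 active = inhibition above its plate's cutoff, the mean inhibition of sample wells plus 3 SD, cut at about 27% in these data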;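 note: 0% = acetylcholine EC80 with DMSO and 100% = DMSO without agonist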
# The depositor's hits bear a star.
SMILES,CHRM5 antagonist,M4 ag,M4 PAM,M5 PAM,CHRM5 agonist,M4 antag
O=C(c1cccs1)N1CCN(C23CC4CC(CC(C4)C2)C3)CC1,-14,2,-17,-6,-7,40*
CC(C)CC(=O)Nc1cccc(C(=O)Nc2ccccc2C(=O)O)c1,-5,-2,30*,7,0,-22
COc1ccc(NC(=O)C2(C)CCN2Cc2ccc3ccccc3c2)cc1OC (stereo not given),6,10,-8,-15,0,-9
CCC(C)c1ccccc1N1CC(C(=O)N2CCN(C(=O)c3ccco3)CC2)CC1=O (stereo not given),-1,1,7,1,4,-2
COCCN(C)Cc1nc(C(c2ccccc2)c2ccccc2)no1,4,-1,0,5,-14,2
Cc1ccc(C)c(OCc2cc(C(=O)N(C)Cc3nccs3)no2)c1,28*,6,-4,-8,-4,9
COc1cc2cc(C(c3nnnn3C3CCCC3)N3CCCCC3)c(=O)[nH]c2cc1OC (stereo not given),34*,2,12,-12,-2,5
CCOC(=O)c1ccc(N=c2scc(C)n2CC)cc1,16,-1,-8,-6,-8,-8
Cc1c(NC(=O)Nc2ccc(Cl)c(Cl)c2)c(=O)n(-c2ccccc2)n1C,30*,12,0,-15,0,10
O=C(N/N=C/c1ccoc1)c1ccccc1F,-13,3,-5,-3,-1,-4
CC(C)(CN1CCN(c2ccccc2)CC1)NS(=O)(=O)c1ccccc1,-2,4,14,-3,-2,31*
CC(C)(C)NC(=O)C(c1cccc2ccccc12)n1c(=O)c(-c2cc3ccccc3[nH]2)nc2ccccc21 (stereo not given),-9,2,12,8,5,-9
COc1cccc(NC(=O)CN(C)C(=O)c2cc(-c3ccccc3)nn2-c2ccccc2)c1,5,4,18*,-4,-2,-15
COC(=O)c1ccccc1NC(=O)CSc1nc(O)c(-c2ccccc2)c(=O)[nH]1,4,0,3,3,-2,-5
Cc1ccc(N2CCN(S(=O)(=O)c3c(C)nc4sccn4c3=O)CC2C)cc1 (stereo not given),-3,2,4,0,0,-3
O=C(NCC1CCCO1)c1cccs1 (stereo not given),-6,1,36*,2,4,6
CCOC(=O)C1(C)CCN1C(=O)c1cc(OC)ccc1Br (stereo not given),8,0,0,-4,0,-4
Cn1c(=O)c2c(nc(N/N=C/c3ccncc3)n2Cc2ccccc2)n(C)c1=O,-10,1,-2,21*,5,2
CC(C)Nc1ccc(C(CC(N)=O)NC(=O)c2ccc(Br)cc2)cc1[N+](=O)[O-] (stereo not given),-6,0,3,20*,1,-5
COc1cc(OC)c(/C=N/NC(=O)Cn2nc([N+](=O)[O-])cc2C)c(OC)c1,-3,1,12*,4,0,-15
C/C=C(\C)C(=O)NCCN1C2=NC[C@@H](C)N2C[C@H]1Cc1ccc(O)cc1,-4,0,30*,13,-2,0
CCOC(=O)C1(C)CCCN1C(=O)c1csnn1 (stereo not given),2,1,-4,-2,0,10
CC#CC[N+](C)(C)CCCCCCCC,1,0,-6,-2,-15,12
OCC1(Cc2ccccc2)CCN(CCCC2CCCC2)CC1,7,8,-55,-17,-17,49*
COc1ccc(NC(=O)N(C)C[C@@H]2OCc3cnnn3CCCC(=O)N([C@@H](C)CO)C[C@H]2C)c(OC)c1,3,0,-2,-1,-1,7
